Test results as given in ChEMBL document CHEMBL3526009, “Breast cancer resistance protein (ABCG2) determines distribution of genistein phase II metabolites: reevaluation of the roles of ABCG2 in the disposition of genistein” (Drug Metab Dispos, 2012).

What was measured:
[1] = Drug metabolism in wild-type FVB mouse small intestine S9 fraction assessed as compound glucuronidation rate at 10 uM by UPLC-MS/MS analysis; assay type: ADME, tissue-based; conditions: s9, 10 µM
Summary of the method: (§1)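 S9 from liver, small intestine or colon of FVB or Bcrp1(−/−) mice, 1 mg/ml protein, with 10 μM genistein in 50 mM potassium phosphate pH 7.4, 0.88 mM MgCl2, 4.4 mM saccharolactone, 0.022 mg/ml alamethicin. Glucuronidation started with 3.5 mM UDPGA; sulfation used 0.1 mM PAPS instead. 37°C, 60 min; n = 4.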

[2] = Elimination rate constant in BCRP-/- mouse at 2 mg/kg, po; assay type: ADME, organism-based; design: dose 2 mg/kg, route oral; conditions: in vivo
Summary of the method: (§2)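 Male wild-type FVB or Bcrp1(−/−) mice (6–10 weeks) on nonsoy chow ≥1 week, fasted 12 h with water, refed at 4 h. Oral gavage of 2 or 20 mg/kg as 4 mg/ml suspension in oral suspending vehicle; n = 5. Tail-snip blood at 10 time points under isoflurane, whole blood by UPLC-MS/MS (MRM); noncompartmental analysis.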

[3] = Drug metabolism in BCRP-/- mouse hepatic S9 fraction assessed as compound sulfation rate at 10 uM by UPLC-MS/MS analysis; assay type: ADME, Liver; conditions: s9, 10 µM; summary of the method: as §1
[4] = AUC (0 to 3 hrs) in BCRP-/- mouse at 50 mg/kg, po; assay type: ADME, organism-based; design: time < 3 hr, dose 50 mg/kg, route oral; conditions: plasma
[5] = Drug metabolism in BCRP-/- mouse colon S9 fraction assessed as compound sulfation rate at 10 uM by UPLC-MS/MS analysis; assay type: ADME, tissue-based; conditions: s9, 10 µM; summary of the method: as §1
[6] = Biliary excretion in wild-type FVB mouse measured after 2.5 hrs post intestinal perfusion by UPLC-MS/MS analysis; assay type: ADME; conditions: bile, read-out: Drug excretion
Summary of the method: (§3)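 Gallbladder bile taken after 2.5 h of simultaneous small intestine/colon perfusion with 10 μM genistein (HBSS pH 7.4, 0.191 ml/min) in FVB or Bcrp1(−/−) mice (n = 4). Bile diluted 20-fold in HBSS, daidzein internal standard in acetonitrile added, dried and reconstituted. Genistein and conjugates quantified by UPLC-MS/MS.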

[7] = AUC ( 0 to t) in wild-type FVB mouse at 20 mg/kg, po; assay type: ADME, organism-based; design: dose 20 mg/kg, route oral; conditions: plasma; summary of the method: as §2
[8] = Drug metabolism in wild-type FVB mouse small intestine S9 fraction assessed as compound sulfation rate at 10 uM by UPLC-MS/MS analysis; assay type: ADME, tissue-based; conditions: s9, 10 µM; summary of the method: as §1
[9] = AUC ( 0 to t) in wild-type FVB mouse at 20 mg/kg, ip; assay type: ADME, organism-based; design: dose 20 mg/kg, route intraperitoneal; conditions: plasma
Summary of the method: (§4)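 Male FVB or Bcrp1(−/−) mice (6–10 weeks), nonsoy chow ≥1 week, fasted 12 h. Single i.p. 20 mg/kg from 2 mg/ml solution in 100 mM sodium bicarbonate–PEG 300 (7:3), pH 10; n = 5. Serial tail blood at 10 time points under isoflurane; whole-blood genistein and conjugates by UPLC-MS/MS; noncompartmental analysis.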

[10] = Cmax in wild-type FVB mouse at 20 mg/kg, ip; assay type: ADME, organism-based; design: dose 20 mg/kg, route intraperitoneal; conditions: in vivo; summary of the method: as §4
Blood = test: Drug metabolism in Wistar rat blood at 3.8 uM after 4 hrs by UPLC-MS/MS analysis; assay type: ADME, tissue-based
Summary of the method: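 Glucuronide mix (G-7-G plus G-4′-G, 3 μM) with 3.8 μM genistein incubated in fresh Wistar rat blood, 37°C shaking bath up to 4 h; sulfate runs used 0.8 μM sulfates plus 2.2 μM aglycone. Samples at 0, 60, 120, 240 min quenched with acetonitrile/daidzein, analysed by UPLC-MS/MS; 50 mM phosphate buffer pH 7.4 as negative control; n = 3.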

[11] = Biliary excretion in BCRP-/- mouse measured after 2.5 hrs post intestinal perfusion by UPLC-MS/MS analysis; assay type: ADME; conditions: bile, read-out: Drug excretion; summary of the method: as §3
Intestine = test: Drug uptake in wild-type FVB mouse small intestine at 10 uM by UPLC-MS/MS analysis; assay type: ADME, tissue-based; conditions: in vivo
Summary of the method: (§5)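 In situ perfusion in FVB or Bcrp1(−/−) mice (n = 4): small intestine and colon (8–12 cm each) perfused together with 10 μM genistein in HBSS pH 7.4, 0.191 ml/min, 37°C. After 30-min washout, perfusate sampled at 60, 90, 120, 150 min; runs discarded if water flux >10% per 10 cm. Percent absorbed by UPLC-MS/MS.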

[12] = Drug metabolism in wild-type FVB mouse colon S9 fraction assessed as compound sulfation rate at 10 uM by UPLC-MS/MS analysis; assay type: ADME, tissue-based; conditions: s9, 10 µM; summary of the method: as §1
[13] = Cmax in BCRP-/- mouse at 50 mg/kg, po; assay type: ADME, organism-based; design: dose 50 mg/kg, route oral; conditions: in vivo
Colon = test: Drug uptake in wild-type FVB mouse colon at 10 uM by UPLC-MS/MS analysis; assay type: ADME, tissue-based; conditions: in vivo; summary of the method: as §5
Mus musculus [14] = organism: Mus musculus; test: Drug uptake in BCRP-/- mouse small intestine at 10 uM by UPLC-MS/MS analysis; assay type: ADME, organism-based; conditions: in vivo; summary of the method: as §5
[15] = Cmax in BCRP-/- mouse at 8 mg/kg, po; assay type: ADME, organism-based; design: dose 8 mg/kg, route oral; conditions: in vivo
[16] = Cmax in wild-type FVB mouse at 2 mg/kg, po; assay type: ADME, organism-based; design: dose 2 mg/kg, route oral; conditions: in vivo; summary of the method: as §2
[17] = Drug metabolism in BCRP-/- mouse small intestine S9 fraction assessed as compound sulfation rate at 10 uM by UPLC-MS/MS analysis; assay type: ADME, tissue-based; conditions: s9, 10 µM; summary of the method: as §1
[18] = Drug metabolism in BCRP-/- mouse hepatic S9 fraction assessed as compound glucuronidation rate at 10 uM by UPLC-MS/MS analysis; assay type: ADME, Liver; conditions: s9, 10 µM; summary of the method: as §1
[19] = Cmax in wild-type FVB mouse at 20 mg/kg, po; assay type: ADME, organism-based; design: dose 20 mg/kg, route oral; conditions: in vivo; summary of the method: as §2
[20] = Half life in wild-type FVB mouse at 20 mg/kg, ip; assay type: ADME, organism-based; design: dose 20 mg/kg, route intraperitoneal; conditions: in vivo; summary of the method: as §4
[21] = Drug recovery in human Caco2 cells at 2 to 10 uM after 4 hrs by UPLC-MS/MS analysis; assay type: ADME, cell-based; conditions: Caco-2, read-out: Drug recovery
Summary of the method: (§6)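 Caco-2 TC7 monolayers on 3 μm polycarbonate inserts, used 19–22 days post-seeding (TEER ≥460 Ω/cm2). Genistein 2 or 10 μM in HBSS pH 7.4 applied apically, ±5 μM Ko143 apically; sampling both sides at 0–4 h hourly with replacement, triplicate. Genistein and four conjugates plus intracellular amounts at 4 h by UPLC-MS/MS; mass balance versus dose added.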

[22] = AUC ( 0 to t) in BCRP-/- mouse at 2 mg/kg, po; assay type: ADME, organism-based; design: dose 2 mg/kg, route oral; conditions: plasma; summary of the method: as §2
[23] = Drug metabolism in BCRP-/- mouse small intestine S9 fraction assessed as compound glucuronidation rate at 10 uM by UPLC-MS/MS analysis; assay type: ADME, tissue-based; conditions: s9, 10 µM; summary of the method: as §1
[24] = AUC ( 0 to t) in BCRP-/- mouse at 20 mg/kg, po; assay type: ADME, organism-based; design: dose 20 mg/kg, route oral; conditions: plasma; summary of the method: as §2
Mus musculus [25] = test: Elimination rate constant in BCRP-/- mouse at 20 mg/kg, ip; assay type: ADME, organism-based; design: dose 20 mg/kg, route intraperitoneal; conditions: in vivo; summary of the method: as §4
[26] = Cmax in BCRP-/- mouse at 20 mg/kg, ip; assay type: ADME, organism-based; design: dose 20 mg/kg, route intraperitoneal; conditions: in vivo; summary of the method: as §4
[27] = Cmax in BCRP-/- mouse at 20 mg/kg, po; assay type: ADME, organism-based; design: dose 20 mg/kg, route oral; conditions: in vivo; summary of the method: as §2
[28] = Drug metabolism in wild-type FVB mouse hepatic S9 fraction assessed as compound sulfation rate at 10 uM by UPLC-MS/MS analysis; assay type: ADME, Liver; conditions: s9, 10 µM; summary of the method: as §1
[29] = Drug metabolism in BCRP-/- mouse colon S9 fraction assessed as compound glucuronidation rate at 10 uM by UPLC-MS/MS analysis; assay type: ADME, tissue-based; conditions: s9, 10 µM; summary of the method: as §1
BCRP = test: Drug recovery in human Caco2 cells at 2 to 10 uM after 4 hrs by UPLC-MS/MS analysis in presence of BCRP inhibitor Ko143; assay type: ADME, cell-based; conditions: Caco-2, with Ko143 (BCRP inhibitor, concentration not stated), read-out: Drug recovery; summary of the method: as §6
Mus musculus [30] = organism: Mus musculus; test: Drug uptake in BCRP-/- mouse colon at 10 uM by UPLC-MS/MS analysis; assay type: ADME, organism-based; conditions: in vivo; summary of the method: as §5
[31] = AUC ( 0 to t) in BCRP-/- mouse at 20 mg/kg, ip; assay type: ADME, organism-based; design: dose 20 mg/kg, route intraperitoneal; conditions: plasma
[32] = AUC ( 0 to t) in wild-type FVB mouse at 2 mg/kg, po; assay type: ADME, organism-based, Plasma; design: dose 2 mg/kg, route oral; summary of the method: as §2
[33] = Half life in BCRP-/- mouse at 2 mg/kg, po; assay type: ADME, organism-based; design: dose 2 mg/kg, route oral; conditions: in vivo; summary of the method: as §2
[34] = Drug metabolism in wild-type FVB mouse hepatic S9 fraction assessed as compound glucuronidation rate at 10 uM by UPLC-MS/MS analysis; assay type: ADME, Liver; conditions: s9, 10 µM; summary of the method: as §1
[35] = Elimination rate constant in wild-type FVB mouse at 20 mg/kg, ip; assay type: ADME, organism-based; design: dose 20 mg/kg, route intraperitoneal; conditions: in vivo; summary of the method: as §4
Mus musculus [36] = test: Half life in BCRP-/- mouse at 20 mg/kg, ip; assay type: ADME, organism-based; design: dose 20 mg/kg, route intraperitoneal; conditions: in vivo; summary of the method: as §4
[37] = Drug metabolism in wild-type FVB mouse colon S9 fraction assessed as compound glucuronidation rate at 10 uM by UPLC-MS/MS analysis; assay type: ADME, tissue-based; conditions: s9, 10 µM; summary of the method: as §1
[38] = AUC (0 to 3 hrs) in wild-type FVB mouse at 50 mg/kg, po; assay type: ADME, organism-based; design: time < 3 hr, dose 50 mg/kg, route oral; conditions: plasma
[39] = Cmax in BCRP-/- mouse at 2 mg/kg, po; assay type: ADME, organism-based; design: dose 2 mg/kg, route oral; conditions: in vivo; summary of the method: as §2
[40] = Drug transport in human Caco2 cells assessed as basolateral excretion of compound at 2 uM after 4 hrs by UPLC-MS/MS analysis in presence of BCRP inhibitor Ko143; assay type: ADME, cell-based; conditions: caco-2, 4 h; summary of the method: as §6

## O=c1c(-c2ccc(O)cc2)coc2cc(O)cc(O)c12 [GENISTEIN]
[1]
  Drug metabolism: metabolite_not_detected
[2]
  k el: 7.5e-05 s⁻¹
[3]
  Drug metabolism: 7.9 pmol/min/mg
[4]
  AUC(0-t) at 3 h: 5 µM·h
[5]
  Drug metabolism: 15.2 pmol/min/mg
[6]
  concentration at 2.5 h: 9900 nM
[7]
  AUC(0-t): 6.05 µM·h
[8]
  Drug metabolism: metabolite_not_detected
[9]
  AUC(0-t): 10 µM·h
[10]
  Cmax: 2680 nM
Blood
  Stability: Stable
[11]
  concentration at 2.5 h: 9100 nM
Intestine
  Drug uptake: 87%
[12]
  Drug metabolism: 26.5 pmol/min/mg
[13]
  Cmax: 200 nM
Colon
  Drug uptake: 46%
Mus musculus [14]
  Drug uptake: 74%
[15]
  Cmax: 1100 nM
[16]
  Cmax: 100 nM
[17]
  Drug metabolism: metabolite_not_detected
[18]
  Drug metabolism: 2737 pmol/min/mg
[19]
  Cmax: 650 nM
[20]
  half-life: 4.8 h
[21]
  recovery at 4 h, up to 10 µM: 92.3%
[22]
  AUC(0-t): 0.71 µM·h
[23]
  Drug metabolism: metabolite_not_detected
[24]
  AUC(0-t): 16.4 µM·h
Mus musculus [25]
  Kel: 0.52 h⁻¹
[26]
  Cmax: 4420 nM
[27]
  Cmax: 3350 nM
[28]
  Drug metabolism: 13.3 pmol/min/mg
[29]
  Drug metabolism: 117 pmol/min/mg
BCRP
  recovery at 4 h, up to 10 µM: 87.8%
Mus musculus [30]
  Drug uptake: 52%
[31]
  AUC(0-t): 11.5 µM·h
[32]
  AUC(0-t): 0.36 µM·h
[33]
  half-life: 3.8 h
[34]
  Drug metabolism: 1299 pmol/min/mg
[35]
  k el: 6.39e-05 s⁻¹
Mus musculus [36]
  t1/2: 2.8 h
[37]
  Drug metabolism: 78 pmol/min/mg
[38]
  AUC(0-t) at 3 h: 0.9 µM·h
[39]
  Cmax: 230 nM
[40]
  Drug transport: Not Active
